Bioassay records: PubChem BioAssay, several laboratories
UPR XBP1 act: adaptive UPR (XBP1) activation; CHO-XBP1 luciferase reporter, IRE1-XBP1 UPR activation, luminescence; percent of tunicamycin response, DMSO as zero; activation, % at 20 µM; 330,000 compounds, 0.33% hits; AID 463104;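 active = versus positive control, 20 µM dose yields 30% or more activation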;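 also: 100% = tunicamycin at 10 µg/mL and 0% = DMSO only wells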
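incubation = overnight seeding at 37 °C, 6 h compound treatment at 37 °C | assay system = CHO-XBP1 cells stably carrying IRE1-XBP1-driven luciferase reporter | input = 1000 cells per well | detection = luciferase luminescence | dosing = single point, 20 µM final compound, 1% DMSO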
TbMetRS inhib: blocks T. brucei methionyl-tRNA synthetase activity | purified T. brucei MetRS, ATP depletion, Kinase-Glo luminescence | inhibition, % at 11.9 µM | 360,000 compounds, 0.4% hits;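 active = inhibition above a per-plate cutoff of the control wells' mean inhibition plus 3 SD, cut at about 5.5% in these data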;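 also: 0% = DMSO wells median and 100% = median of wells with control inhibitor compound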
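Dosing: 11.9 µM compound single dose, 0.9% DMSO; Assay system: purified T. brucei MetRS enzyme; Measured by: Kinase-Glo luciferase luminescence reporting remaining unconsumed ATP; Schedule: 15 min plus 2 h at 25 °C.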
V-ATPase pHluor: alters yeast V-ATPase proton transport; 350,000 compounds, 0.37% hits; S. cerevisiae, pHLuorin cytosolic pH fluorescence; response, % at 10 µM; in the data active = response mostly above about 7.3%, no sharp cut-off; inactive = mostly below about 5.4%; also: actives read high
CHOP inhibitor: CHOP inhibition in unfolded protein response. 220,000 compounds, 3.8% hits. inhibition, % at 10 µM. CHO-K1 CHOP-promoter luciferase, tunicamycin-induced, 15-18 h. AID 2732;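 active = compounds that reduced the stress-induced luciferase reporter signal by more than about 70% of percent inhibition, limit read from the data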;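 also: 0% = tunicamycin plus vehicle and 100% = wells without tunicamycin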
CHOP UPR activ: apoptotic UPR (CHOP) activation; CHO-CHOP luciferase reporter, luminescence; percent of tunicamycin response over DMSO baseline; activation, % at 10 µM; 330,000 compounds, 0.34% hits; AID 449763;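 active = at 10 µM dose, activation of 40% or more, normalized to positive control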;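 also: 100% = tunicamycin at 10 µg/mL and 0% = DMSO alone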
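assay system = CHO CHOP reporter cells | amount = 500 CHO-CHOP cells per well | buffer or medium = F12 with 10% FBS | incubation = 16-18 h cell attachment, then 6 h compound exposure, 37 °C | detection = luminescence read with Steady-Glo | read-out = percent activation relative to tunicamycin control | controls = tunicamycin high control, DMSO low control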
Starred values were filed as active, the others as inactive; nt = no result given. The entries come from a sample that favours hits as a whole.

SMILES	UPR XBP1 act	TbMetRS inhib	V-ATPase pHluor	CHOP inhibitor	CHOP UPR activ
Cc1c(C)c(C)c(S(=O)(=O)N2CCSCC2)c(C)c1C	-2	-1	20*	-2	2
Cc1ccccc1CSCC(=O)c1c(N)n(C)c(=O)n(C)c1=O	-2	0	7	-10	2
CCc1ccc2[nH]c(=O)c(CN(Cc3ccccc3)Cc3nnnn3Cc3ccco3)cc2c1	-3	0	-1	73*	0
CCOC(=O)n1c(=O)n(Cc2ccccc2Cl)c2ccccc21	3	-1	4	19	0
O=[N+]([O-])c1cc(S(=O)(=O)Nc2ccccc2)ccc1NCc1ccccc1	-1	1	-2	92*	3
CCC(c1nnnn1CCc1ccccc1)N(Cc1ccco1)Cc1cc2c(C)ccc(C)c2[nH]c1=O (stereo not drawn)	-3	0	0	90*	0
O=C(C1CC1)N1CCc2cc(S(=O)(=O)NCCCN3CCCCC3)ccc21	-6	0	0	nt	-3
CCNc1nc(SCCOc2ccc(Cl)cc2Cl)nc(N(C)C)n1	nt	0	0	91*	nt
CC(c1ccccc1)C(Cc1nc2ccccc2[nH]1)c1nc2ccccc2[nH]1 (stereo not drawn)	-2	nt	nt	36	-2
CCCCCc1ccc(OCCCC[n+]2ccc(C)cc2)c(CCCCC)c1	5	-1	2	75*	0
O=[N+]([O-])c1ccccc1/C=C/C=N/Nc1nc(N2CCCCC2)nc(N2CCCCC2)n1	-1	0	1	4	1
CCCCOc1ccc(/C=C/C(=O)OCC(=O)NC(=O)NCC(C)C)cc1OCC	-3	-1	6	72*	1
O=C(NNC(=O)c1cc(OCC(F)(F)F)ccc1OCC(F)(F)F)c1ccc(Cl)c(Cl)c1	-1	1	0	82*	0
c1ccc(-c2nc(NCc3ccco3)c3oc4ccccc4c3n2)cc1	0	0	-1	92*	0
N#CCCn1cc(C(=O)N2CCCCC2)c(-c2ccc([N+](=O)[O-])cc2)n1	-1	-1	-3	23	-1
Cc1cc(O)c(C(=O)/C=C/c2ccc(Cl)cc2)c(=O)o1	-5	0	3	nt	5
OCCCNc1ncnc2c1ncn2[C@H]1CN(Cc2ccc(Cl)cc2)C[C@@H](CO)O1	nt	0	nt	nt	nt
Cc1nc(N)c(C#N)c(-c2ccccc2)c1C	0	-1	-3	22	-3
CC1CCc2cc(F)ccc2N1C(=O)c1ccncc1 (stereo not drawn)	-1	-1	0	17	0
N#C/C(=C(/O)CCl)c1nnc2n1CCCCC2	-1	-1	6	18	0
COc1ccc(Cl)cc1NC(=O)c1[nH]c(C)c(C(C)=O)c1C	4	-1	-1	nt	2
Cc1ccc(S(=O)(=O)N[C@H](C(=O)Oc2ccc3c(C(F)(F)F)cc(=O)oc3c2)c2ccccc2)cc1	2	-1	1	75*	-1
C=CCn1c(-c2csc3c2CCC(C)C3)n[nH]c1=S (stereo not drawn)	5	0	7	80*	1
CCOC(=O)c1c(NC(=O)CN2CCCc3ccccc32)sc(C(C)=O)c1C	-1	-1	-4	93*	2
Cc1ccccc1NC(=O)Cc1nc(COC(=O)c2cccc([N+](=O)[O-])c2)cs1	-3	0	1	nt	-2
SMILES	UPR XBP1 act	TbMetRS inhib	V-ATPase pHluor	CHOP inhibitor	CHOP UPR activ
COC(=O)c1[nH]c2cc(OC)ccc2c1NC(=O)CN1CCN(c2cccc(C)c2)C(C)C1 (stereo not drawn)	2	0	-5	89*	0
CN(C(=O)C1CCC(=O)N(CCCN2CCCC2=O)C1)C(C1CC1)C1CC1 (stereo not drawn)	-4	0	5	nt	0
Cc1cc(C)c(C(=O)c2ccc(C(=O)N(C(C)C)C(C)C)cc2)c(C)c1	-2	0	2	94*	-1
O=C(c1ccccn1)C1CCCN(Cc2cn[nH]c2-c2cc3ccccc3o2)C1 (stereo not drawn)	1	-1	16*	9	-1
CCSc1nc2sc3c(c2c(=O)[nH]1)CCc1ccccc1-3	1	-1	-2	84*	1
O=C(CCl)N1c2ccccc2OCC1c1ccccc1 (stereo not drawn)	-5	1	2	106*	22
Cc1cc2nc(-c3ccc(F)cc3)c(Cc3cccc(Cl)c3)n2c(C)c1Br	nt	-1	nt	nt	nt
CN1C/C(=C/c2cccnc2)C(=O)/C(=C/c2cccnc2)C1	nt	-2	-7	81*	nt
CC(=O)c1c(OC(=O)c2ccccc2)c2ccccc2n1C	5	0	1	70*	0
CCN(CC)c1ccc2c(O)cc(=O)oc2c1	1	1	-5	3	-1
COCC(C)n1c(-c2ccc3c(c2)NC(=O)CO3)csc1=Nc1ccc(OC(F)F)cc1 (stereo not drawn)	-1	0	-2	89*	1
c1ccc2nc(-c3nc4ccccc4o3)ccc2c1	-4	-3	-3	71*	-8
Cc1c(C(=O)Nc2ccccc2)cnn1-c1ccccc1	0	0	-1	nt	1
O=C(CC1(O)C(=O)Nc2ccc(Br)cc21)c1ccccc1 (stereo not drawn)	nt	-1	0	nt	nt
CCN(c1ccccc1)S(=O)(=O)c1cc(C(=O)Nc2ccc(F)c(F)c2)ccc1F	5	0	0	71*	4
COc1ccc(C(=O)/C=C/c2ccccc2)c(OC)c1	2	-1	-1	-97	7
COc1ccccc1NC(=O)CSc1nc2c(sc3ccccc32)c(=O)n1CCN(C)C	-3	1	1	29	-1
C=CCc1cccc(/C=N/NC(=O)CNc2cccc3ccccc23)c1O	4	1	2	41	2
Cc1cc(C)cc(NC2=NCC(=O)N2Cc2ccccc2)c1	-2	-3	6	30	2
CC(C)c1ccc(CN2CCC2(C)C(=O)Nc2cnc3ccccc3c2)cc1 (stereo not drawn)	nt	0	nt	nt	nt
CCOC(=O)c1sc(NC(=O)CSc2nnnn2-c2ccccc2)nc1C	5	0	-3	85*	-2
Nc1nc(-c2ccccn2)nc(N)c1Cc1ccc(Cl)cc1Cl	43*	0	11*	46	34
CCOc1ccc(NS(=O)(=O)c2ccc3c(c2)CCN3C(=O)C2CCC2)cc1	-3	-1	0	82*	-2
c1ccc(CCC2CCCCN2Cc2cn[nH]c2-c2cc3ccccc3o2)nc1 (stereo not drawn)	-3	-1	0	4	-1
O=[N+]([O-])c1cc(C(F)(F)F)ccc1NCCCCNS(=O)(=O)c1ccc2ccccc2c1	-3	0	5	83*	-1
O=C(OC(c1ccc(NS(=O)(=O)c2ccccc2)cc1)(C(F)(F)F)C(F)(F)F)c1ccccc1	3	0	-1	92*	2
Oc1ccc(-c2nccs2)cc1	nt	0	4	nt	nt
COc1ccccc1/C=C/C(=O)/C=C/c1ccccc1O	nt	0	2	101*	nt
C=CCOc1cccn2c(N(C=O)Cc3ccc(OC)cc3)c(CC)nc12	nt	0	nt	nt	nt
